Reference: ChEMBL document CHEMBL1142736, “Synthesis of novel diarylpyrimidine analogues and their antiviral activity against human immunodeficiency virus type 1” (J Med Chem, 2005)

How the values were obtained:
[1] = test system: Human immunodeficiency virus 1; experiment: Effective concentration against human immunodeficiency virus type 1 mutated at 100I; type: functional, organism-based
[2] = test system: Human immunodeficiency virus 1; experiment: Effective concentration against human immunodeficiency virus type 1 mutated at 181C; type: functional, organism-based
[3] = test system: Human immunodeficiency virus 1; experiment: Effective concentration for the inhibition of wild type human immunodeficiency virus type 1 LAI strain; type: functional, organism-based
[4] = test system: Human immunodeficiency virus 1; experiment: Effective concentration against human immunodeficiency virus type 1 mutated at 227C; type: functional, organism-based
[5] = test system: Human immunodeficiency virus 1; experiment: Effective concentration against human immunodeficiency virus type 1 mutated at 188L; type: functional, organism-based
[6] = test system: Human immunodeficiency virus 1; experiment: Effective concentration against human immunodeficiency virus type 1 mutated at 103N; type: functional, organism-based
[7] = test system: Human immunodeficiency virus 1; experiment: Effective concentration against human immunodeficiency virus type 1 mutated at 227L+106A; type: functional, organism-based
[8] = test system: Human immunodeficiency virus 1; experiment: Ratio of CC50 and EC50 against wild type human immunodeficiency virus type 1 LAI strain; type: functional
[9] = test system: Human immunodeficiency virus 1; experiment: Effective concentration against human immunodeficiency virus type 1 mutated at 100I+103N; type: functional, organism-based
[10] = test system: Human immunodeficiency virus 1; experiment: Effective concentration against human immunodeficiency virus type 1 mutated at 103N+181C; type: functional, organism-based
[11] = Cytotoxic concentration against wild type human immunodeficiency virus type 1 […] strain; conditions: Human immunodeficiency virus 1
Summary of the method: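 MT-4 cells, 30,000 cells/well, were mock-infected (virus at 200-250 CCID50/well for the infected wells) and exposed to a range of compound concentrations. Plates were held at 37 °C with 5% CO2.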

[12] = test system: Human immunodeficiency virus 1; experiment: Effective concentration against human immunodeficiency virus type 1 mutated at 103N+181C; ND:Not determined; type: functional, organism-based

Cc1cc(C#N)cc(C)c1Nc1ccnc(Nc2ccc(C#N)cc2)n1
EC50 [1]: 31 nM | EC50 [2]: 6.3 nM | EC50 [3]: 0.4 nM | EC50 [4]: 100 nM | EC50 [5]: 7.9 nM | EC50 [6]: 2 nM | EC50 [7]: 12.6 nM | Selectivity index [8]: 12500 | EC50 [9]: 1000 nM | EC50 [10]: 31 nM | CC50 [11]: 5000 nM

CC(C)Nc1cccnc1N1CCN(C(=O)c2cc3cc(NS(C)(=O)=O)ccc3[nH]2)CC1 [DELAVIRDINE]
EC50 [12]: 20000 nM | EC50 [1]: 2510 nM | EC50 [2]: 2000 nM | EC50 [3]: 63.1 nM | EC50 [5]: 1260 nM | EC50 [6]: 2510 nM | Selectivity index [8]: >300 | CC50 [11]: > 20000 nM

Cc1cc(/C(Cl)=C/C#N)cc(C)c1Nc1ccnc(Nc2ccc(C#N)cc2)n1
EC50 [1]: 2.51 nM | EC50 [2]: 6.31 nM | EC50 [3]: 4 nM | EC50 [4]: 31.6 nM | EC50 [5]: 7.95 nM | EC50 [6]: 2 nM | EC50 [7]: 7.95 nM | Selectivity index [8]: 7500 | EC50 [9]: 31.6 nM | EC50 [10]: 6.31 nM | CC50 [11]: 30000 nM

Cc1cc(-c2ccc(C#N)o2)cc(C)c1Nc1ccnc(Nc2ccc(C#N)cc2)n1
EC50 [1]: 31.6 nM | EC50 [2]: 40 nM | EC50 [3]: 4 nM | EC50 [4]: 31.6 nM | EC50 [5]: 31.6 nM | EC50 [6]: 7.95 nM | EC50 [7]: 31.6 nM | Selectivity index [8]: 3162 | EC50 [9]: 500 nM | CC50 [11]: 10000 nM

Cc1cc(/C=C/CC#N)cc(C)c1Nc1ccnc(Nc2ccc(C#N)cc2)n1
EC50 [1]: 40 nM | EC50 [2]: 31.6 nM | EC50 [3]: 1 nM | EC50 [4]: 40 nM | EC50 [5]: 20 nM | EC50 [6]: 2.51 nM | EC50 [7]: 50 nM | Selectivity index [8]: 10000 | EC50 [9]: 251 nM | EC50 [10]: 1 nM | CC50 [11]: 10000 nM

C/C(=C\C#N)c1cc(C)c(Nc2ccnc(Nc3ccc(C#N)cc3)n2)c(C)c1
EC50 [1]: 0.8 nM | EC50 [2]: 2.51 nM | EC50 [3]: 1 nM | EC50 [4]: 5 nM | EC50 [5]: 4 nM | EC50 [6]: 1 nM | EC50 [7]: 5 nM | Selectivity index [8]: 30000 | EC50 [9]: 2.51 nM | EC50 [10]: 2.51 nM | CC50 [11]: 30000 nM

C/C(C#N)=C\c1cc(C)c(Nc2ccnc(Nc3ccc(C#N)cc3)n2)c(C)c1
EC50 [1]: 0.6 nM | EC50 [2]: 1.6 nM | EC50 [3]: 0.8 nM | EC50 [4]: 2.51 nM | EC50 [5]: 3.16 nM | EC50 [6]: 0.6 nM | EC50 [7]: 4 nM | Selectivity index [8]: 25000 | EC50 [9]: 7.95 nM | EC50 [10]: 2 nM | CC50 [11]: 20000 nM

O=C1Nc2ccc(Cl)cc2[C@@](C#CC2CC2)(C(F)(F)F)O1 [EFAVIRENZ]
EC50 [1]: 40 nM | EC50 [2]: 2 nM | EC50 [4]: 160 nM | EC50 [5]: 160 nM | EC50 [6]: 40 nM | EC50 [9]: > 10000 nM | EC50 [10]: 40 nM | CC50 [11]: 10000 nM

Cc1cc(/C=C(/C#N)CC#N)cc(C)c1Nc1ccnc(Nc2ccc(C#N)cc2)n1
EC50 [1]: 31.6 nM | EC50 [2]: 6.31 nM | EC50 [3]: 0.4 nM | EC50 [4]: 12.5 nM | EC50 [5]: 31.6 nM | EC50 [6]: 6.31 nM | EC50 [7]: 25.1 nM | Selectivity index [8]: 5012 | CC50 [11]: 2000 nM

Cc1cc(/C=C/C#N)cc(C)c1Nc1ccnc(Nc2ccc(C#N)cc2)n1 [RILPIVIRINE]
EC50 [1]: 0.4 nM | EC50 [2]: 1.26 nM | EC50 [4]: 2 nM | EC50 [5]: 2 nM | EC50 [6]: 0.3 nM | EC50 [7]: 1 nM | EC50 [9]: 7.95 nM | EC50 [10]: 1 nM | CC50 [11]: 30000 nM

Cc1cc(COCCC#N)cc(C)c1Nc1ccnc(Nc2ccc(C#N)cc2)n1
EC50 [1]: 25.1 nM | EC50 [2]: 31.6 nM | EC50 [3]: 0.63 nM | EC50 [4]: 10 nM | EC50 [5]: 40 nM | EC50 [6]: 3.16 nM | EC50 [7]: 125 nM | Selectivity index [8]: 15873 | CC50 [11]: 10000 nM

Cc1cc(/C=C\C#N)cc(C)c1Nc1ccnc(Nc2ccc(C#N)cc2)n1
EC50 [1]: 6.3 nM | EC50 [2]: 5 nM | EC50 [3]: 0.6 nM | EC50 [4]: 4 nM | EC50 [5]: 31 nM | EC50 [6]: 1.6 nM | EC50 [7]: 4 nM | EC50 [9]: 794 nM | EC50 [10]: 39.8 nM | CC50 [11]: 30000 nM

C/C(C#N)=C/c1cc(C)c(Nc2ccnc(Nc3ccc(C#N)cc3)n2)c(C)c1
EC50 [1]: 31.6 nM | EC50 [2]: 4 nM | EC50 [3]: 0.8 nM | EC50 [4]: 5 nM | EC50 [5]: 31.6 nM | EC50 [6]: 1 nM | EC50 [7]: 5 nM | Selectivity index [8]: 3750 | EC50 [9]: > 10000 nM | EC50 [10]: 20 nM | CC50 [11]: 3000 nM

Cc1cc(CCC#N)cc(C)c1Nc1ccnc(Nc2ccc(C#N)cc2)n1
EC50 [1]: 7.95 nM | EC50 [2]: 12.5 nM | EC50 [3]: 0.63 nM | EC50 [4]: 4 nM | EC50 [5]: 20 nM | EC50 [6]: 0.4 nM | EC50 [7]: 4 nM | Selectivity index [8]: 4782 | EC50 [9]: 31.6 nM | EC50 [10]: 2.51 nM | CC50 [11]: 3000 nM

Cc1cc(CC#N)cc(C)c1Nc1ccnc(Nc2ccc(C#N)cc2)n1
EC50 [1]: 40 nM | EC50 [2]: 25.1 nM | EC50 [3]: 0.8 nM | EC50 [4]: 10 nM | EC50 [5]: 25.1 nM | EC50 [6]: 7.95 nM | EC50 [7]: 125 nM | Selectivity index [8]: 12589 | CC50 [11]: 10000 nM

Cc1cc(CC(C)C#N)cc(C)c1Nc1ccnc(Nc2ccc(C#N)cc2)n1 (stereo not drawn)
EC50 [1]: 1 nM | EC50 [2]: 2 nM | EC50 [3]: 0.63 nM | EC50 [4]: 6.31 nM | EC50 [5]: 50 nM | EC50 [6]: 0.63 nM | EC50 [7]: 3.16 nM | Selectivity index [8]: 1578 | EC50 [9]: 12.5 nM | EC50 [10]: 5 nM | CC50 [11]: 1000 nM

Cc1ccnc2c1NC(=O)c1cccnc1N2C1CC1 [NEVIRAPINE]
EC50 [1]: 316 nM | EC50 [2]: 10000 nM | EC50 [3]: 39.8 nM | EC50 [5]: > 10000 nM | EC50 [6]: 6310 nM | Selectivity index [8]: >500 | EC50 [10]: > 10000 nM | CC50 [11]: 20000 nM
